# Apaf1 inhib: blocks human Apaf-1 apoptosome activity | 0.71% of 330,000 active | O14727 | reconstituted apoptosome caspase-3 activity, DEVD-Rh110 fluorescence | inhibition, % at 20 µM; active = inhibition of at least 40% at 20 µM;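 note: plate controls were DMSO wells for no effect and DEVD-CHO caspase inhibitor wells for full effect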
#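 System – cell-free apoptosome with Apaf-1, procaspase-3 and caspase-9 · Buffer or medium – pH 7.5 Hepes buffer with CHAPS, BSA, DTT · Also added – cytochrome c with DEVD-Rh110 · Times – 30 min compound preincubation, 50 min activation, room temperature · Technique – Rh110 fluorescence intensity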
# SENP8 block-1: inhibitors of human SENP8 protease | 1.2% of 330,000 active | purified SENP8, Z-RLRGG-aminoluciferin cleavage, luminescence | Q96LD8 | inhibition, % at 10 µM; in the data active = inhibition above about 50%
# SENP8 block-2: inhibitors of human SENP8 protease; 0.64% of 360,000 active; Q96LD8; recombinant SENP8, Nedd8 substrate fluorescence; inhibition, % at 20 µM; in the data active = inhibition mostly above about 40%, no sharp cut-off; inactive = mostly below about 27%
# SENP1 FRET inh: blocks the human SENP1 SUMO protease catalytic domain; inhibition, % at 10 µM; 0.21% of 360,000 active; recombinant SENP1 catalytic domain, CyPet-SUMO1-YPet FRET cleavage;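 active = inhibition at least 30% at 10 µM, raw YFP signal under a set limit, fluorescence ratio 0.5 to 1.5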;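 note: 0% = enzyme with DMSO and 100% = no enzyme wells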
# Target sequence (Q9P0U3 419-644 limits assumed): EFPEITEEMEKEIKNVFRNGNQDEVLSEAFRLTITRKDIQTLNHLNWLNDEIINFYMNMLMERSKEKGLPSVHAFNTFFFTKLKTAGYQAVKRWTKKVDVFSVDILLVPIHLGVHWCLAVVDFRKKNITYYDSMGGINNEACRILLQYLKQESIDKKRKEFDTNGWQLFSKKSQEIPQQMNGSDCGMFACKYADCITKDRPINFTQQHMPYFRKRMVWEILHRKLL
#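 system = hSENP1 catalytic domain, recombinant | reagent = SFCypet-SUMO1-SFYpet substrate at 25 nM | doses = one dose per compound, 10 µM, 0.5% DMSO | incubation = enzyme reaction for 50 min at room temperature, dark | measured by = FRET, CFP and YFP emission | controls = no-enzyme low, enzyme-DMSO high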
# SENP7 inh: SENP7 protease inhibition; recombinant SENP7, Z-RLRGG-aminoluciferin luminescence, 40 min; Q9BQF6; inhibition, % at 5 µM; AID 434973; 1.5% of 330,000 active;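 active = inhibition above about 50% at the single test dose, limit read from the data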;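 note: plate controls were DMSO with enzyme for no effect and no enzyme buffer wells for full effect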
# Target sequence (Q9BQF6 706-1050 limits assumed): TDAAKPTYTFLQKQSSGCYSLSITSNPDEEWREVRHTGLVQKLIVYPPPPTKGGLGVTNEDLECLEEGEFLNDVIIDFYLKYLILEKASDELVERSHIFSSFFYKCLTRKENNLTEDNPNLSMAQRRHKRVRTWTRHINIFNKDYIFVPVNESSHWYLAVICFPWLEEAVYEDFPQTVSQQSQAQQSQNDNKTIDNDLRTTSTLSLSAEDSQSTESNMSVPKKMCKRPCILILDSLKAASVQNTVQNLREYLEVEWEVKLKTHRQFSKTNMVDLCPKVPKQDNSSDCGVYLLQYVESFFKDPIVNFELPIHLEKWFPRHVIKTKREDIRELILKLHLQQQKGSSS
# SENP6 inh: blocks the human protease SENP6; Q9GZR1; Recombinant SENP6 catalytic domain, aminoluciferin luminescence; inhibition, % at 10 µM; 1.8% of 330,000 active;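 active = inhibition above about 50% at the single tested dose, limit read from the data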;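 note: plate controls were DMSO wells with enzyme for no effect and DMSO wells lacking enzyme for full effect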
# Apaf-1 inh conf2: Apaf-1 inhibition, single-dose confirmed | shares compounds with Apaf1 inhib | 25% of 1,800 active | inhibition, % at 20 µM | reconstituted apoptosome, caspase-3 DEVD-Rh110 fluorescence;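 active = mean inhibition of at least 40% at 20 µM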;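 note: plate controls were DMSO wells for no effect and DEVD-CHO caspase inhibitor control wells for full effect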
# Rh110 interf inh: Rh110 signal interference in Apaf-1 inhibitor counter-screen; AID 504615; activation (fluorescence interference), % at 20 µM; 1,800 tested, under 10 active; shares compounds with Apaf1 inhib; Rh110 fluorescence interference, quenched caspase reaction;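 active = signal rise of 40% or more at 20 µM, treated as a fluorescence artifact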
# Apaf1 inh interf: counter-screen for Apaf-1 inhibitors: fluorescence interference, dose response. shares compounds with Apaf1 inhib. fluorescence interference counterscreen, Apaf-1 assay format. IC50, µM. AID 588538. 460 tested, under 10 active; call rule not given here
# * marks the source's active call; other numbers are inactive results; i = inactive; . = no result shown; ! = not active in a repeat. Shown are actives, neighbours in structure and some others; about 2.9% of the full set was active somewhere.
SMILES,Apaf1 inhib,SENP8 block-1,SENP8 block-2,SENP1 FRET inh,SENP7 inh,SENP6 inh,Apaf-1 inh conf2,Rh110 interf inh,others
CC1(C(=O)NCc2ccc3c(c2)OCO3)CCN1C(=O)C1(c2ccc(Cl)cc2)CC1 (stereo unspecified),.,.,6,0,.,.,.,.,
Cn1cc([N+](=O)[O-])c(C(=O)N/N=C\c2c[nH]c3ccccc23)n1,7,-2,12,-1,7,-7,.,.,
O=C(Nc1ccccc1N1CCCC1)C1CCN(S(=O)(=O)c2cccc(C(F)(F)F)c2)CC1,42*,-1,2,-1,3,6,7,15,
COc1ccc(Cl)cc1S(=O)(=O)NCc1cccs1,9,3,3,1,6,2,.,.,
C#CCOCCOCCOCCNc1nc(N2CCN(C(=O)CCCCCCCCCCNC(=O)[C@@H](CCC(=O)O)n3cc(CCCCCN)nn3)CC2)nc(N2CCN(C(=O)CCCCCCCCCCNC(=O)[C@H]([C@@H](C)CC)n3cc(CCCCCN)nn3)CC2)n1,61*,-6,8,3,-3,-11,37,12,
CSc1ccc(CN(C)C(=O)c2cccc(S(=O)(=O)NCc3ccccc3)c2)cc1,67*,-4,4,-1,-2,-11,36,5,
CSc1ccc2c(c1)C(N1CCN(C)CC1)Cc1ccccc1S2 (stereo unspecified),48*!,-10,9,1,4,-14,21,17,
CCOC(=O)c1cnc(-n2nc(C)cc2C)nc1NC1CCCCC1,42*,6,-89,1,2,-3,19,-3,
COc1ccc(C[C@H]2CN3C(=NC[C@@H]3C(C)C)N2CCNC(=O)c2ccc(C)c(Br)c2)cc1,47*,-5,13,0,-3,-6,11,8,
C[C@@H](c1ccccc1)N1C[C@H](COCc2ccccc2)Oc2cc(N3CC[C@H](N(C)C)C3)ccc2S1(=O)=O,.,.,-6,0,.,.,.,.,
CN(/N=C/c1cccc(Br)c1)C1=NS(=O)(=O)c2ccccc21,10,5,-43,1,0,-10,.,.,
CN1OC[C@@H]2CN(Cc3ccc(Cl)cc3)[C@H](c3ccc(-n4ccnc4)cc3)C[C@@H]21,.,.,12,0,.,.,.,.,
Cc1cc(C)nc(-n2nc(C)cc2NC(=O)CN2CCc3ccccc3C2)n1,54*,7,32,-9,-5,37,15,-2,
CN(C)CCCNC(=O)C[C@H]1C[C@H](C(=O)N2CCCCC2)[C@@]2(C)c3[nH]c4cc(-c5ccco5)ccc4c3CCN2C1=O,42*,.,-382,0,9,.,5,1,
CN1CCN(C2=C(NS(=O)(=O)c3ccccc3)C(=O)c3ccccc3C2=O)CC1,79*,30,31,-11,35,49,45*,6,Apaf1 inh interf=>100
CCCCOc1ccc(C(=O)NCC(=O)NCC(c2cccs2)N2CCOCC2)cc1 (stereo unspecified),41*,-6,7,-2,7,-19,42*,13,Apaf1 inh interf=>100
CN(C)CCCN(C(=O)c1ccc(S(=O)(=O)N2CCCC2)cc1)c1nc2ccc(Br)cc2s1,53*,-7,9,0,-1,-11,13,6,
OC[C@@H]1CN(Cc2ccccc2)C[C@H](n2ccc3c(N4CCCC4)ncnc32)O1,.,.,17,1,.,.,.,.,
COc1ccccc1N1CCN(C(=O)c2ccc3c(Cl)c4c(nc3c2)CCCC4)CC1,41*,-8,4,2,3,0,19,5,
Cc1ccc(/C=C2\S/C(=N/S(=O)(=O)c3cccs3)NC2=O)cc1,-3,9,9,1,13,39,.,.,
Cc1ccc(-c2nnc(COC(=O)c3ccco3)o2)cc1,3,14,-1,-1,41,41,.,.,
COc1ccc(NC(=O)CSc2nnc(Cc3cccs3)n2C)cc1,-3,-4,6,2,8,-3,.,.,
CC(=O)N1C[C@H]2CON(C)[C@H]2C[C@H]1c1cccc(-c2cc(Cl)cc(Cl)c2)c1,.,.,14,1,.,.,.,.,
O=C1C=CC(c2c[nH]c3ccccc23)CC1 (stereo unspecified),.,.,0,-3,.,.,.,.,
O=S1(=O)C[C@@H](O)[C@@H](Nc2ccccc2)C1,-21,3,23,-1,7,-1,.,.,
SMILES,Apaf1 inhib,SENP8 block-1,SENP8 block-2,SENP1 FRET inh,SENP7 inh,SENP6 inh,Apaf-1 inh conf2,Rh110 interf inh,others
CCN(C[C@H]1N[C@@](C)(C(=O)OC)[C@H]2C(=O)N(C)C(=O)[C@@H]12)C(=O)Nc1ccc(Cl)cc1,-6,2,5,3,1,8,.,.,
O=C(Nc1ccncc1)Nc1cccc(Cl)c1Cl,-1,-2,3,0,-4,15,.,.,
O=C(c1ccc(Cl)c(S(=O)(=O)N2CCCCCC2)c1)N1CCCC(C(F)(F)F)C1 (stereo unspecified),60*,-11,4,0,-8,-8,34,-1,
COc1ccccc1OCC(=O)N1CCN(C(=O)c2ccco2)CC1,-1,0,2,2,-14,5,.,.,
O=C(Nc1ccccc1N1CCCCC1)C1CCN(S(=O)(=O)c2cccc(C(F)(F)F)c2)CC1,23,-4,4,1,-12,-13,.,.,
Cc1ccc(S(=O)(=O)/N=C2\C(=O)c3ccccc3C([O-])=C2n2cc[n+](CCC(C)C)c2)cc1,57*,25,84*,2,30,38,68*,3,Apaf1 inh interf=>100
CCC(CO)Oc1cc(NCc2ccccc2OC)c2ncn(C(C)C)c2c1 (stereo unspecified),61*,-1,2,-18,6,-11,33,-1,
c1csc(-c2nc3c4ccccc4c4ccccc4c3[nH]2)c1,44*,-7,-283,2,-6,-22,32,12,

# Source: PubChem (Sanford-Burnham Center for Chemical Genomics)
